In ChEMBL document CHEMBL4622838, “Deuteration of the farnesyl terminal methyl groups of δ-tocotrienol and its effects on the metabolic stability and ability of inducing G-CSF production” (Bioorg Med Chem, 2020):
The source made the active and inactive calls. The calls are words filed in the database; no cut-off is given here.

Tests used:
[1] = AUC (0 to last) in CD2F1 mouse at 50 mg/kg, iv measured up to 24 hrs; format: ADME, organism-based; parameters: dose 50 mg/kg, route intravenous, time 0 - last; details: in vivo
Summary of the method: (§1)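 Single IV bolus in CD2F1 mice, emulsified in PBS with 33% PEG400 and 2% tween 80 (150 µL/mouse, 0.22 µm filtered), n = 4 per group. Retro-orbital blood into EDTA-K tubes at 0, 5, 10, 30 min and 1, 2, 4, 6, 12, 24 h. Plasma extracted with methanol/ascorbic acid plus heptane/BHT, internal standard, HPLC-fluorescence.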

[2] = Cmax in CD2F1 mouse at 200 mg/kg, sc measured up to 24 hrs; format: ADME, organism-based; parameters: dose 200 mg/kg, route subcutaneous; details: in vivo
Summary of the method: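 Single subcutaneous dose, 200 mg/Kg, emulsified in PBS with 5% tween 80, 100 µL/mouse, filter-sterilized; n = 4 per group. Retro-orbital blood into EDTA potassium tubes at 0, 7.5, 15, 30 min, 1, 2, 4, 6, 8, 12, 24 h; plasma at -80 °C. Heptane/methanol extraction with internal standard, HPLC-fluorescence; peak concentration taken from the concentration-time profile.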

[3] = AUC (0 to last) in CD2F1 mouse at 200 mg/kg, sc measured up to 24 hrs; format: ADME, organism-based; parameters: dose 200 mg/kg, route subcutaneous, time 0 - last; details: in vivo
Summary of the method: as §1, with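 “SC injection” for “IV bolus”, “5%” for “33% PEG400 and 2%”, “(100” for “(150”, “7.5, 15,” for “5, 10,”, “6, 8,” for “6,”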

[4] = Intrinsic clearance in mouse liver microsomes; format: ADME, Microsome
Summary of the method: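 Mouse liver microsomes (5 mg protein/mL) in potassium phosphate buffer pH 7.4 with EDTA; compound 1 µM preincubated 30 min at 37 °C, reaction started with NADPH-generating system (NADP⁺, glucose-6-phosphate, MgCl₂, G6PDH); no-NADPH control. Sampled at 5, 15, 30 min into cold acetonitrile with internal standard; percent remaining measured; half-life and clearance calculated; n = 3.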

[5] = Half life in mouse liver microsomes; format: ADME, Microsome
[6] = Metabolic stability in mouse liver microsomes assessed as compound degradation at 1 uM preincubated for 30 mins followed by NADPH addition measured up to 30 mins by HPLC-UV analysis; format: ADME, Microsome; details: 0.5 h
Summary of the method: (§2)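 Mouse liver microsomes (5 mg protein/mL) in 0.2 M potassium phosphate, pH 7.4, with EDTA. Test compound at 1 µM preincubated 30 min at 37 °C, then started with an NADPH-generating system (NADP⁺, Glc-6-PO₄, MgCl₂, G6PDH); controls received buffer in place of NADPH. Sampled at 5, 15 and 30 min into cold acetonitrile containing GT3 internal standard. Percent remaining reported, n = 3.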

[7] = Clearance in CD2F1 mouse at 50 mg/kg, iv measured up to 24 hrs; format: ADME, organism-based; details: in vivo
Summary of the method: (§3)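 Single IV bolus, 50 mg/Kg, emulsified in PBS with 33% PEG400 and 2% tween 80, 150 µL/mouse, filter-sterilized; n = 4 per group. Retro-orbital blood into EDTA potassium tubes at 0, 5, 10, 30 min, 1, 2, 4, 6, 12, 24 h. Plasma extracted with methanol (2% ascorbic acid) and heptane (1% BHT) plus internal standard; HPLC-fluorescence quantitation.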

[8] = Volume of distribution in CD2F1 mouse at 50 mg/kg, iv measured up to 24 hrs; format: ADME, organism-based; details: in vivo; summary of the method: as §3
[9] = AUC (0 to infinity) in CD2F1 mouse at 50 mg/kg, iv measured up to 24 hrs; format: ADME, organism-based; parameters: dose 50 mg/kg, time infinity, route intravenous; details: in vivo; summary of the method: as §1
[10] = Plasma concentration in CD2F1 mouse at 200 mg/kg, sc administered as single dose measured after 1 hr by HPLC-fluorescence analysis; format: ADME, organism-based
Summary of the method: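 Single subcutaneous dose of 200 mg/Kg in CD2F1 mice, emulsified in PBS with 5% tween 80 and filter-sterilized, n = 3–4. Retro-orbital blood drawn at 0 min to 24 h. Plasma mixed with internal standard, methanol containing 2% ascorbic acid and heptane containing 1% BHT. Upper layer dried under N₂, reconstituted in methanol and quantified by HPLC-fluorescence.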

[11] = Metabolic stability in mouse live microsomes assessed as compound degradation in absence of NADPH; format: ADME, Liver, Microsome; summary of the method: as §2
Mus musculus [12] = assay: Induction of G-CSF production in CD2F1 mouse at 200 mg/kg, sc by G-CSF ELISA kit method; format: functional, organism-based; details: TDE = time-dependent effect
Summary of the method: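 CD2F1 mice, subcutaneous dose of 0.5 mM/Kg (200 mg/Kg) emulsified in PBS with 5% tween 80, n = 3–4. Blood taken into EDTA-K tubes at 8, 12, 24 and 48 h. Plasma spun at 1200 rpm, 15 min, 4 °C and held at −80 °C. G-CSF measured by mouse ELISA, each sample run in duplicate and averaged, with a standard curve on every plate.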

Mus musculus [13] = assay: Induction of G-CSF production in CD2F1 mouse at 200 mg/kg, sc pretreated with ketoconazole after 24 hrs by G-CSF ELISA kit method; format: functional, organism-based
Summary of the method: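 CD2F1 mice received ketoconazole in corn oil (5 mg/250 µL/mouse) by oral gavage at 26, 14 and 2 h before drug. Drug then given subcutaneously at 200 mg/Kg in 5% tween 80/PBS, n = 3. Plasma collected at 8 and 24 h. G-CSF measured by ELISA in duplicate against a per-plate standard curve.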

SMILES	AUClast [1]	Cmax [2]	AUClast [3]	CLH [4]	t1/2 [5]	Stability [6]	CL [7]	Vd [8]	AUC [9]	concentration at 1 h [10]	Stability [11]	Activity (Mus musculus [12])	Activity (Mus musculus [12]; tested as the 2H-labelled form)	Activity (Mus musculus [13])	Activity (Mus musculus [13]; tested as the 2H-labelled form)
[2H]C([2H])([2H])C(=CCC/C(C)=C/CC/C(C)=C/CC[C@]1(C)CCc2cc(O)cc(C)c2O1)C([2H])([2H])[2H]	34213 ng·h/mL	970 ng/mL	11354 ng·h/mL	3580 µL/min/mg	2.642 h	Unstable	23.3 mL/min/kg	21.3 L/kg	35707 ng·h/mL	800 to 1000 ng/mL	Stable	–	–	–	–
CC(C)=CCC/C(C)=C/CC/C(C)=C/CC[C@]1(C)CCc2cc(O)cc(C)c2O1 [DELTA-TOCOTRIENOL]	32804 ng·h/mL	810 ng/mL	10314 ng·h/mL	5260 µL/min/mg	1.778 h	Unstable	24.92 mL/min/kg	20.7 L/kg	33456 ng·h/mL	800 to 1000 ng/mL	Stable	Tde	Tde	Active	Active
